According to ChEMBL document CHEMBL1144169, “Synthesis and cytotoxic activity of heterocyclic ring-substituted betulinic acid derivatives” (Bioorg Med Chem Lett, 2008):
≈ marks a conversion by molar mass, not a printed value.

Columns and labels:
[1] = test system: PA-1; experiment: Cytotoxicity against human PA-1 cells after 72 hrs by MTT assay; assay type: functional, cell-based; details: PA-1, 72 h
Outline: (§1)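 Cells harvested from 70–80% confluent cultures by trypsin/EDTA and seeded at 5000 cells/well in DMEM for 24 h. Compounds were dissolved in DMSO and diluted in medium to 0.5–20, with final DMSO below 1%. After 72 h at CO2, MTT was added for 3 h at 37 °C. Medium was replaced with DMSO and OD read at 540 nm. IC50 ± SD, three independent experiments.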

[2] = test system: DU-145; experiment: Cytotoxicity against human DU145 cells after 72 hrs by MTT assay; assay type: functional, cell-based; details: DU-145, 72 h; outline: as §1
[3] = test system: SW-620; experiment: Cytotoxicity against human SW620 cells after 72 hrs by MTT assay; assay type: functional, cell-based; details: SW-620, 72 h; outline: as §1
[4] = test system: HBL-100; experiment: Cytotoxicity against human HBL100 cells after 72 hrs by MTT assay; assay type: functional, cell-based; details: HBL-100, 72 h; outline: as §1
[5] = test system: MIA PaCa-2; experiment: Cytotoxicity against human MIA PaCa2 cells after 72 hrs by MTT assay; assay type: functional, cell-based; details: MIA PaCa-2, 72 h; outline: as §1
[6] = test system: A549; experiment: Cytotoxicity against human A549 cells after 72 hrs by MTT assay; assay type: functional, cell-based; details: A549, 72 h; outline: as §1
[7] = test system: K562; experiment: Cytotoxicity against human K-562 cells after 72 hrs by MTT assay; assay type: functional, cell-based; details: K562, 72 h
[8] = test system: NIH3T3; experiment: Cytotoxicity against mouse NIH3T3 cells after 72 hrs by MTT assay; assay type: cell-based; details: NIH3T3, 72 h; outline: as §1
[9] = test system: NIH3T3; experiment: Selectivity index, ratio of IC50 for mouse NIH3T3 cells to IC50 for human SW620 cells; assay type: functional
[10] = test system: MIA PaCa-2; experiment: Selectivity index, ratio of IC50 for mouse NIH3T3 cells to IC50 for human MIA PaCa2 cells; assay type: functional

| SMILES | IC50 [1] [µg/mL] | IC50 [2] [µg/mL] | IC50 [3] [µg/mL] | IC50 [4] [µg/mL] | IC50 [5] [µg/mL] | IC50 [6] [µg/mL] | IC50 [7] [µg/mL] | IC50 [8] [µg/mL] | Ratio IC50 [9] | Ratio IC50 [10] |
| --- | --- | --- | --- | --- | --- | --- | --- | --- | --- | --- |
| C=C(C)[C@@H]1CC[C@]2(C(=O)O)CC[C@]3(C)[C@H](CC[C@@H]4[C@@]5(C)Cc6c([nH]c7cc(Cl)cc(Cl)c67)C(C)(C)[C@@H]5CC[C@]43C)[C@@H]12 | > 20 | > 20 | > 20 | > 20 | > 20 | 5.5 (≈ 9.22 µM) | > 20 | 4.1 (≈ 6.87 µM) | – | – |
| CC(C)[C@@H]1CC[C@]2(C(=O)O)CC[C@]3(C)[C@H](CC[C@@H]4[C@@]5(C)Cc6c(n(C)c7ccccc67)C(C)(C)[C@@H]5CC[C@]43C)[C@@H]12 | > 20 | > 20 | > 20 | 14.1 (≈ 26 µM) | 5.4 (≈ 9.93 µM) | 6.5 (≈ 12 µM) | 10.8 (≈ 20 µM) | > 20 | – | – |
| C=C(C)[C@@H]1CC[C@]2(C(=O)NCC(=O)O)CC[C@]3(C)[C@H](CC[C@@H]4[C@@]5(C)Cc6c([nH]c7ccc(Cl)cc67)C(C)(C)[C@@H]5CC[C@]43C)[C@@H]12 | 6.66 (≈ 10.8 µM) | 10.3 (≈ 16.7 µM) | 10.4 (≈ 16.8 µM) | 16.5 (≈ 26.6 µM) | 10.7 (≈ 17.3 µM) | 12.4 (≈ 20 µM) | > 20 | 11.2 (≈ 18.1 µM) | – | – |
| C=C(C)[C@@H]1CC[C@]2(C(=O)O)CC[C@]3(C)[C@H](CC[C@@H]4[C@@]5(C)Cc6c(n(C)c7ccccc67)C(C)(C)[C@@H]5CC[C@]43C)[C@@H]12 | > 20 | 20 (≈ 36.9 µM) | > 20 | 19.5 (≈ 36 µM) | 5.34 (≈ 9.86 µM) | 6.9 (≈ 12.7 µM) | 7.73 (≈ 14.3 µM) | 15.1 (≈ 27.9 µM) | – | – |
| C=C(C)[C@@H]1CC[C@]2(C(=O)O)CC[C@]3(C)[C@H](CC[C@@H]4[C@@]5(C)Cc6c([nH]c7c(Cl)cccc67)C(C)(C)[C@@H]5CC[C@]43C)[C@@H]12 | 6.39 (≈ 11.4 µM) | 11.7 (≈ 20.7 µM) | 2 (≈ 3.56 µM) | 11.8 (≈ 21 µM) | 11.6 (≈ 20.6 µM) | 8.7 (≈ 15.5 µM) | 9.26 (≈ 16.5 µM) | 11.8 (≈ 21 µM) | 6 | – |
| C=C(C)[C@@H]1CC[C@]2(C(=O)O)CC[C@]3(C)[C@H](CC[C@@H]4[C@@]5(C)Cc6c([nH]c7ccc(OC)cc67)C(C)(C)[C@@H]5CC[C@]43C)[C@@H]12 | 5.8 (≈ 10.4 µM) | 5.75 (≈ 10.3 µM) | 8.4 (≈ 15.1 µM) | 12.8 (≈ 22.9 µM) | 6.4 (≈ 11.5 µM) | 8.2 (≈ 14.7 µM) | > 20 | 7.5 (≈ 13.4 µM) | – | – |
| C=C(C)[C@@H]1CC[C@]2(C(=O)O)CC[C@]3(C)[C@H](CC[C@@H]4[C@@]5(C)Cc6c([nH]c7ccc(Cl)cc67)C(C)(C)[C@@H]5CC[C@]43C)[C@@H]12 | 2.5 (≈ 4.45 µM) | 4.9 (≈ 8.72 µM) | 2.7 (≈ 4.8 µM) | 11.8 (≈ 20.9 µM) | 2.44 (≈ 4.34 µM) | 7.14 (≈ 12.7 µM) | 9.61 (≈ 17.1 µM) | 4.6 (≈ 8.18 µM) | – | 2 |
